Values joined by “and” are separate entries in the source; they are usually repeats but may differ in a detail not shown here. Equal entries are not always repeated.
Legend:
[1] = Population PK model; format: in vivo, human
[2] = cited from earlier work
[3] = Exposure at the 480-mg dose in HVs, study BGB-3111-106; format: in vivo, human
[4] = format: in vivo, human; conditions: 160 mg b.i.d.
How it was run: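 Final population PK model built from 4,925 plasma samples from 632 healthy volunteers and B-cell malignancy patients, on oral doses of 20–320 mg q.d. or b.i.d. Plasma levels were measured by validated HPLC-MS/MS (LLOQ 1 ng/mL). Steady-state AUCss, Cmax,ss and Cmin,ss were simulated for repeated 160 mg b.i.d. dosing, comparing 5th/95th-percentile covariate values against a median-covariate typical patient.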

[5] = oral, patients with B-cell malignancies

C=CC(=O)N1CCC([C@@H]2CCNc3c(C(N)=O)c(-c4ccc(Oc5ccccc5)cc4)nn32)CC1 [zanubrutinib, Zanubrutinib]
Ka, final model estimate (95% CI) ([1]; absorption rate constant): 0.526 (0.525, 0.526) 1/hour
D1, bootstrap estimate median (2.5–97.5 percentiles) ([1]; bootstrap of 1,000 datasets): 1.114 (0.974, 1.265) hour
IIV D1, bootstrap estimate median (2.5–97.5 percentiles) ([1]; bootstrap of 1,000 datasets): 62.2 (51.9, 72.4)
IIV Q/F, bootstrap estimate median (2.5–97.5 percentiles) ([1]; bootstrap of 1,000 datasets): 103 (83.9, 118)
IIV Vc/F, bootstrap estimate median (2.5–97.5 percentiles) ([1]; bootstrap of 1,000 datasets): 39.2 (25.9, 57.8)
IIV Vp/F, bootstrap estimate median (2.5–97.5 percentiles) ([1]; bootstrap of 1,000 datasets): 80.4 (58.9, 94.6)
IOV D1, bootstrap estimate median (2.5–97.5 percentiles) ([1]; bootstrap of 1,000 datasets): 62.2 (51.9, 72.4)
IOV Vc/F, bootstrap estimate median (2.5–97.5 percentiles) ([1]; bootstrap of 1,000 datasets): 65.9 (49.4, 76.8)
Ka, bootstrap estimate median (2.5–97.5 percentiles) ([1]; bootstrap of 1,000 datasets): 0.524 (0.481, 0.591) 1/hour
Q/F, bootstrap estimate median (2.5–97.5 percentiles) ([1]; bootstrap of 1,000 datasets): 25.6 (19.9, 32.3) L/hour
Vc/F, bootstrap estimate median (2.5–97.5 percentiles) ([1]; bootstrap of 1,000 datasets): 115 (88.4, 151) L
Vp/F, bootstrap estimate median (2.5–97.5 percentiles) ([1]; bootstrap of 1,000 datasets): 363 (274, 513) L
CL/F (HV), bootstrap estimate median (2.5–97.5 percentiles) ([1]; bootstrap of 1,000 datasets, healthy volunteers): 119 (110, 127) L/hour
CL/F (patient), bootstrap estimate median (2.5–97.5 percentiles) ([1]; bootstrap of 1,000 datasets, patient): 169 (162, 178) L/hour
effect of co-administration with PPIs and other ARAs on the PKs ([1]; covariate analysis, patients in clinical studies): did not appear to significantly impact
D1, final model estimate (95% CI) ([1]; duration of zero-order absorption into the depot compartment): 1.13 hour and 1.128 (1.125, 1.131) hour
coefficient of variance of elimination t 1/2 ([1]; final population PK model): 40.0%
CL/F (HV), final model estimate (95% CI) ([1]; healthy volunteers): 118 (107, 130) L/hour
Q/F, final model estimate (95% CI) ([1]; human, in vivo): 26.5 L/hour and 26.5 (26.3, 26.7) L/hour
Vc/F, final model estimate (95% CI) ([1]; human, in vivo): 112 L and 112 (111, 113) L
Vp/F, final model estimate (95% CI) ([1]; human, in vivo): 345 L and 345 (343, 347) L
half-life ([1]; human, plasma, oral): 3.44 h
IIV D1, final model estimate (95% CI) ([1]; interindividual variability): 62.3 (57.1, 67.1)
IIV Q/F, final model estimate (95% CI) ([1]; interindividual variability): 102 (97.8, 106)
IIV Vc/F, final model estimate (95% CI) ([1]; interindividual variability): 37.1 (NA, 53.1)
IIV Vp/F, final model estimate (95% CI) ([1]; interindividual variability): 86.4 (71.3, 99.3)
IIV estimated for CL/F ([1]; interindividual variability): 36.7%
IIV estimated for Vc/F ([1]; interindividual variability): 37.1%
IOV Vc/F, final model estimate (95% CI) ([1]; interoccasion variability): 67.5 (66.8, 68.3)
absorption rate constant ([1]; typical patient with ALT of 18 U/L): 0.526 hour^‐1
CL/F (patient), final model estimate (95% CI) ([1]; typical patient with B-cell malignancy, ALT 18 U/L): 170 L/hour and 170 (169, 170) L/hour
systemic accumulation after multiple-dose administration ([2]; 40 mg to 320 mg q.d. and 160 mg b.i.d.): limited systemic accumulation
dose dependence of Cmax and AUC0–∞ ([2]; doses from 40 mg to 320 mg): dose‐proportional increase
mean terminal elimination half-life (t 1/2) [2, 5]: 2 to 4 h
median time to peak plasma concentration (Tmax) [2, 5]: 2 h
dose dependence of exposure at the 480-mg dose [3]: less than dose‐proportional increase in exposure
magnitude of effect of ALT on AUCss [4]: < 15%
magnitude of effect of ALT on Cmax,ss [4]: < 10%
magnitude of effect of ALT on Cmin,ss [4]: < 30%
AUC ([4]; human, plasma, oral, 160 mg, total daily AUC, typical patient): 1890 ng·h/mL

— article PMC7993273 (Clinical and Translational Science, 2021)
